Measurements from different studies.
Each line is one published result; the experiments were not run side by side.

| Compound | target or system | test | conditions | endpoint | value |
| --- | --- | --- | --- | --- | --- |
| Cc1ccc(C(CS(=O)(=O)c2ccccc2)=NN=C2N=C(c3ccc(Br)cc3)CS2)cc1 | SK-MEL-23 | cell growth or viability, MTT | 25 µM, 48 h | viability | 54.9% |
| CCCCc1cccc(-c2cnc3c(n2)CCCC3)c1 | Haemonchus contortus | parasite motility | 24 h, larva | IC50 | 32.4 µM |
| O=c1[nH]c(NCc2ccc(Cl)c(Cl)c2)nc2ncn(CCCCCN3CCOCC3)c12 | Eggerthella lenta | microbial growth, agar dilution | 48 h | MIC | > 32 µg/mL |
| CCCCCc1ccc(-c2cnc3c(n2)CCCC3)cc1 | Haemonchus contortus | parasite motility | 72 h, larva | IC50 | 14.4 µM |
| CCc1cc(Nc2cc(=O)n(CCCCO)c(=O)[nH]2)ccc1C | Eggerthella lenta | microbial growth, agar dilution | 48 h | MIC | > 32 µg/mL |
| Cc1ccc(C(CS(=O)(=O)c2ccccc2)=NNC2=NC(=O)C(=NNc3ccccc3)S2)cc1 | SK-MEL-23 | cell growth or viability, MTT | 0.4 µM, 48 h | viability | 50.5% |
| CCCCOc1ccc(-c2cnc3c(n2)CCCC3)cc1 | Haemonchus contortus | parasite motility | 48 h, larva | IC50 | 6.9 µM |
| Cc1cc(Nc2ncc(Cl)c(Nc3ccccc3S(=O)(=O)C(C)C)n2)c(OC(C)C)cc1C1CCNCC1 | NCI-H2228 | cell growth or viability, MTT | 5 µg/mL, 72 h | inhibition | 93.5% |
| Cc1ccc(C(CS(=O)(=O)c2ccccc2)=NNc2nc(-c3ccc(OCCCCOc4ccc(-c5csc(NN=C(CS(=O)(=O)c6ccccc6)c6ccc(C)cc6)n5)cc4)cc3)cs2)cc1 | SK-MEL-23 | cell growth or viability, MTT | 100 µM, 48 h | viability | 37.2% |
| C[C@@H](Oc1cc(-c2cnn(C3CCNCC3)c2)cnc1N)c1c(Cl)ccc(F)c1Cl | NCI-H2228 | cell growth or viability, MTT | 0.04 µg/mL, 72 h | inhibition | 45.9% |
| CCCCOc1cccc(-c2cnc3c(n2)CCCC3)c1 | Haemonchus contortus | parasite motility | 24 h, larva | IC50 | ~49.5 µM |
| O=C(Nc1ccccc1-c1ccc(F)c(F)c1)c1nccnc1C(F)(F)F | Penicillium digitatum | microbial growth |  | EC50 | > 100 µg/mL |
